In ChEMBL document CHEMBL5143722, “Antimicrobial Peptides against Multidrug-Resistant Pseudomonas aeruginosa Biofilm from Cystic Fibrosis Patients” (J Med Chem, 2022):
Active and inactive are the calls of the source. The calls are words filed in the database; no cut-off is given here.

Key:
Pseudomonas aeruginosa [1] = test: Antibiofilm activity against Pseudomonas aeruginosa clinical isolate 53 assessed as inhibition of biofilm formation at sub-inhibitory concentration incubated for 24 hrs by crystal violet staining based microtiter plate method; type: functional, organism-based
Procedure, shortened: (§1)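 Washed overnight cultures in BM2 medium at 1 × 10^6 CFU/mL with 2-fold serial peptide dilutions in a U-bottom 96-well plate. Incubated 24 h at 37 °C without agitation. Unattached cells washed off, then 0.1% crystal violet stain read at 590 nm. No-bacteria blanks. Biomass expressed as % of untreated biofilm. At least three biological repeats.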

Pseudomonas aeruginosa [2] = test: Antibiofilm activity against Pseudomonas aeruginosa clinical isolate 24 assessed as inhibition of biofilm formation at sub-inhibitory concentration incubated for 24 hrs by crystal violet staining based microtiter plate method; type: functional, organism-based; procedure, shortened: as §1
Pseudomonas aeruginosa [3] = test: Induction of biofilm degradation of Pseudomonas aeruginosa clinical isolate 59 at <12.5 uM incubated for 1 hr by crystal violet staining analysis; type: functional
Procedure, shortened: (§2)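 Bacteria at 1 × 10^6 CFU/mL in BM2 grown static at 37 °C for 24 h to form biofilm. Wells rinsed of unattached cells, then exposed for 1 h to serial peptide dilutions (1.56–50 μM). Washed, stained with 0.1% crystal violet, A590 read. Biomass given as % of untreated biofilm; no-bacteria wells as blanks. At least three biological repeats.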

Pseudomonas aeruginosa [4] = test: Antibiofilm activity against Pseudomonas aeruginosa clinical isolate 24 in basal medium 2 at 12.5 to 100 uM incubated for 24 hrs by resazurin staining based microtiter plate method; type: functional, organism-based; conditions: dose 12.5-100 µM
Pseudomonas aeruginosa [5] = test: Antibiofilm activity against Pseudomonas aeruginosa clinical isolate 72 assessed as inhibition of biofilm formation at sub-inhibitory concentration incubated for 24 hrs by crystal violet staining based microtiter plate method; type: functional, organism-based; procedure, shortened: as §1
Pseudomonas aeruginosa [6] = test: Induction of biofilm degradation of Pseudomonas aeruginosa clinical isolate 53 at sub MIC concentration incubated for 1 hr by crystal violet staining analysis; type: functional; procedure, shortened: as §2
Pseudomonas aeruginosa [7] = test: Induction of biofilm degradation of Pseudomonas aeruginosa clinical isolate 53 at 50 uM incubated for 1 hr by crystal violet staining analysis relative to control; type: functional; procedure, shortened: as §2
Pseudomonas aeruginosa [8] = test: Antibiofilm activity against Pseudomonas aeruginosa clinical isolate 46 assessed as inhibition of biofilm formation at sub-inhibitory concentration incubated for 24 hrs by crystal violet staining based microtiter plate method; type: functional, organism-based; procedure, shortened: as §1
Pseudomonas aeruginosa [9] = test: Antibiofilm activity against Pseudomonas aeruginosa clinical isolate 629 assessed as inhibition of biofilm formation at sub-inhibitory concentration incubated for 24 hrs by crystal violet staining based microtiter plate method; type: functional, organism-based; procedure, shortened: as §1
Pseudomonas aeruginosa [10] = test: Induction of biofilm degradation of Pseudomonas aeruginosa clinical isolate 52 at 50 uM incubated for 1 hr by crystal violet staining analysis relative to control; type: functional; procedure, shortened: as §2
Pseudomonas aeruginosa [11] = test: Antibiofilm activity against Pseudomonas aeruginosa clinical isolate 82 in basal medium 2 at 12.5 to 100 uM incubated for 24 hrs by resazurin staining based microtiter plate method; type: functional, organism-based; conditions: dose 12.5-100 µM
Pseudomonas aeruginosa [12] = test: Induction of biofilm degradation of Pseudomonas aeruginosa clinical isolate 251 at 50 uM incubated for 1 hr by crystal violet staining analysis; type: functional; procedure, shortened: as §2
Pseudomonas aeruginosa [13] = test: Induction of biofilm degradation of Pseudomonas aeruginosa clinical isolate 72 at 50 uM incubated for 1 hr by crystal violet staining analysis relative to control; type: functional; procedure, shortened: as §2
Pseudomonas aeruginosa [14] = test: Induction of biofilm degradation of Pseudomonas aeruginosa clinical isolate 99 at 50 uM incubated for 1 hr by crystal violet staining analysis relative to control; type: functional; procedure, shortened: as §2
Pseudomonas aeruginosa [15] = test: Induction of biofilm degradation of Pseudomonas aeruginosa clinical isolate 25 at 50 uM incubated for 1 hr by crystal violet staining analysis relative to control; type: functional; procedure, shortened: as §2
Pseudomonas aeruginosa [16] = test: Induction of biofilm degradation of Pseudomonas aeruginosa clinical isolate 71 at 50 uM incubated for 1 hr by crystal violet staining analysis relative to control; type: functional; procedure, shortened: as §2
Pseudomonas aeruginosa [17] = test: Inhibition of biofilm formation of Pseudomonas aeruginosa clinical isolate 24 derived from cystic fibrosis patient sputum at 0.09 to 3.12 uM by crystal violet based staining analysis; type: functional, organism-based; conditions: dose 0.09-3.12 µM
Procedure, shortened: (§3)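 CF patient sputum diluted 10-fold with BM2, bacteria added with serial peptide dilutions starting from the highest MIC per isolate. Inoculum suspension 1 × 10^6 CFU/mL. Incubated 24 h at 37 °C without agitation. Unattached cells washed away, then 0.1% crystal violet staining and A590. Biomass given as % of untreated, with no-bacteria blanks.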

Pseudomonas aeruginosa [18] = test: Inhibition of biofilm formation of Pseudomonas aeruginosa clinical isolate 82 derived from cystic fibrosis patient sputum at 0.09 to 3.12 uM by crystal violet based staining analysis; type: functional, organism-based; conditions: dose 0.09-3.12 µM; procedure, shortened: as §3
Pseudomonas aeruginosa [19] = test: Induction of biofilm degradation of Pseudomonas aeruginosa clinical isolate 24 incubated for 1 hr by crystal violet staining analysis relative to control; type: functional; conditions: dose 50.0 µM; procedure, shortened: as §2
Pseudomonas aeruginosa [20] = test: Induction of biofilm degradation of Pseudomonas aeruginosa clinical isolate 629 at 50 uM incubated for 1 hr by crystal violet staining analysis relative to control; type: functional; procedure, shortened: as §2
Pseudomonas aeruginosa [21] = test: Antibiofilm activity against Pseudomonas aeruginosa clinical isolate 99 assessed as inhibition of biofilm formation at sub-inhibitory concentration incubated for 24 hrs by crystal violet staining based microtiter plate method; type: functional, organism-based; procedure, shortened: as §1
Pseudomonas aeruginosa [22] = test: Antibiofilm activity against Pseudomonas aeruginosa clinical isolate 71 assessed as inhibition of biofilm formation at sub-inhibitory concentration incubated for 24 hrs by crystal violet staining based microtiter plate method; type: functional, organism-based; procedure, shortened: as §1
[23] = tested on: Pseudomonas aeruginosa PAO1; test: Induction of biofilm degradation of Pseudomonas aeruginosa PAO1 in cystic fibrosis patient sputum at 10 uM incubated for 48 hr by resazurin staining based confocal microscopy analysis
Pseudomonas aeruginosa [24] = test: Induction of biofilm degradation of Pseudomonas aeruginosa clinical isolate 238 at 50 uM incubated for 1 hr by crystal violet staining analysis relative to control; type: functional; procedure, shortened: as §2
Pseudomonas aeruginosa [25] = test: Induction of biofilm degradation of Pseudomonas aeruginosa clinical isolate 172 at 50 uM incubated for 1 hr by crystal violet staining analysis relative to control; type: functional; procedure, shortened: as §2
Pseudomonas aeruginosa [26] = test: Antibiofilm activity against Pseudomonas aeruginosa PAO1 in basal medium 2 at 12.5 to 100 uM incubated for 24 hrs by resazurin staining based microtiter plate method; type: functional, organism-based; conditions: dose 12.5-100 µM
Pseudomonas aeruginosa [27] = test: Inhibition of biofilm formation of Pseudomonas aeruginosa clinical isolate 24 derived from cystic fibrosis patient sputum at 0.78 to 25 uM by crystal violet based staining analysis; type: functional, organism-based; conditions: dose 0.78-25 µM; procedure, shortened: as §3
Pseudomonas aeruginosa [28] = test: Induction of biofilm degradation of Pseudomonas aeruginosa clinical isolate 82 at 50 uM incubated for 1 hr by crystal violet staining analysis relative to control; type: functional; procedure, shortened: as §2
Pseudomonas aeruginosa [29] = test: Induction of biofilm degradation of Pseudomonas aeruginosa clinical isolate 40 at sub MIC concentration incubated for 1 hr by crystal violet staining analysis; type: functional; procedure, shortened: as §2
Pseudomonas aeruginosa [30] = test: Inhibition of biofilm formation of Pseudomonas aeruginosa PAO1 in patient derived CF-sputum at 0.09 to 3.12 uM by crystal violet based staining analysis; type: functional, organism-based; conditions: dose 0.09-3.12 µM; procedure, shortened: as §3
Pseudomonas aeruginosa [31] = test: Induction of biofilm degradation of Pseudomonas aeruginosa clinical isolate 995 at 50 uM incubated for 1 hr by crystal violet staining analysis relative to control; type: functional; procedure, shortened: as §2
Pseudomonas aeruginosa [32] = test: Antibiofilm activity against Pseudomonas aeruginosa clinical isolate 25 assessed as inhibition of biofilm formation at sub-inhibitory concentration incubated for 24 hrs by crystal violet staining based microtiter plate method; type: functional, organism-based; procedure, shortened: as §1
Pseudomonas aeruginosa [33] = test: Induction of biofilm degradation of Pseudomonas aeruginosa clinical isolate 40 at 50 uM incubated for 1 hr by crystal violet staining analysis relative to control; type: functional; procedure, shortened: as §2
Pseudomonas aeruginosa [34] = test: Induction of biofilm degradation of Pseudomonas aeruginosa clinical isolate 24 at sub MIC concentration incubated for 1 hr by crystal violet staining analysis; type: functional; procedure, shortened: as §2
Pseudomonas aeruginosa [35] = test: Induction of biofilm degradation of Pseudomonas aeruginosa clinical isolate 59 at 50 uM incubated for 1 hr by crystal violet staining analysis relative to control; type: functional
Procedure, shortened: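 Inoculum of 1 × 10^6 CFU/mL was grown 24 h at 37 °C without agitation to form biofilm. Wells were rinsed of unattached bacteria and exposed for 1 h to serial peptide dilutions (1.56–50 μM). They were then washed, stained with 0.1% crystal violet, and read at 590 nm with no-bacteria blanks. Biomass is given as % of untreated biofilm.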

Pseudomonas aeruginosa [36] = test: Induction of biofilm degradation of Pseudomonas aeruginosa clinical isolate 29 at 50 uM incubated for 1 hr by crystal violet staining analysis relative to control; type: functional; procedure, shortened: as §2
Pseudomonas aeruginosa [37] = test: Induction of biofilm degradation of Pseudomonas aeruginosa PAO1 at 50 uM incubated for 1 hr by crystal violet staining analysis relative to control; type: functional; procedure, shortened: as §2
Pseudomonas aeruginosa [38] = test: Antibiofilm activity against Pseudomonas aeruginosa clinical isolate 46 in basal medium 2 at 12.5 to 100 uM incubated for 24 hrs by resazurin staining based microtiter plate method; type: functional, organism-based; conditions: dose 12.5-100 µM
Pseudomonas aeruginosa [39] = test: Induction of biofilm degradation of Pseudomonas aeruginosa clinical isolate 46 at 50 uM incubated for 1 hr by crystal violet staining analysis relative to control; type: functional; procedure, shortened: as §2

SMILES: CC(C)C[C@H](NC(=O)[C@H](CC(C)C)NC(=O)[C@H](CC(C)C)NC(=O)[C@H](CC(C)C)NC(=O)[C@H](CCCCN)NC(=O)[C@H](CCCCN)NC(=O)[C@H](CCCCN)NC(=O)[C@H](CCCCN)NC(=O)[C@H](CCCCN)NC(=O)[C@H](CCCCN)NC(=O)[C@H](CC(C)C)NC(=O)[C@H](CC(C)C)NC(=O)[C@H](CC(C)C)NC(=O)[C@H](CC(C)C)NC(=O)[C@@H](N)CC(C)C)C(N)=O
- inhibition (Pseudomonas aeruginosa [1]): Active
- inhibition (Pseudomonas aeruginosa [2]): Active
- Activity (Pseudomonas aeruginosa [3]): Active
- Activity (Pseudomonas aeruginosa [4]): Active
- inhibition (Pseudomonas aeruginosa [5]): Active
- Activity (Pseudomonas aeruginosa [6]): Active
- Activity (Pseudomonas aeruginosa [7]): 60%
- inhibition (Pseudomonas aeruginosa [8]): Active
- inhibition (Pseudomonas aeruginosa [9]): Active
- Activity (Pseudomonas aeruginosa [10]): 60%
- Activity (Pseudomonas aeruginosa [11]): Active
- Activity (Pseudomonas aeruginosa [12]): 60%
- Activity (Pseudomonas aeruginosa [13]): 60%
- Activity (Pseudomonas aeruginosa [14]): 60%
- Activity (Pseudomonas aeruginosa [15]): 60%
- Activity (Pseudomonas aeruginosa [16]): 60%
- inhibition (Pseudomonas aeruginosa [17]): Active
- inhibition (Pseudomonas aeruginosa [18]): Active
- Activity (Pseudomonas aeruginosa [19]): 60%
- Activity (Pseudomonas aeruginosa [20]): 60%
- inhibition (Pseudomonas aeruginosa [21]): Active
- inhibition (Pseudomonas aeruginosa [22]): Active
- Activity [23]: Active
- Activity (Pseudomonas aeruginosa [24]): 60%
- Activity (Pseudomonas aeruginosa [25]): 60%
- Activity (Pseudomonas aeruginosa [26]): Active
- inhibition (Pseudomonas aeruginosa [27]): Active
- Activity (Pseudomonas aeruginosa [28]): 60%
- Activity (Pseudomonas aeruginosa [29]): Active
- inhibition (Pseudomonas aeruginosa [30]): Active
- Activity (Pseudomonas aeruginosa [31]): 60%
- inhibition (Pseudomonas aeruginosa [32]): Active
- Activity (Pseudomonas aeruginosa [33]): 60%
- Activity (Pseudomonas aeruginosa [34]): Active
- Activity (Pseudomonas aeruginosa [35]): 40%
- Activity (Pseudomonas aeruginosa [36]): 60%
- Activity (Pseudomonas aeruginosa [37]): 60%
- Activity (Pseudomonas aeruginosa [38]): Active
- Activity (Pseudomonas aeruginosa [39]): 60%
